Assay outcomes: PubChem, Sanford-Burnham Center for Chemical Genomics
This is a sample that favours compounds with a hit; in the whole collection about 0.62% have one here.
TNAP inh noacc: human TNAP enzyme inhibitors, primary screen, biochemical, luminescent, no phosphate acceptor, uHTS | Alkaline phosphatase, tissue-nonspecific isozyme (Homo sapiens), P05186 | purified TNAP, CDP-star luminescence, 30 min | inhibition, % at 20 µM | 0.26% of 200,000 active;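 active means tissue-nonspecific alkaline phosphatase inhibition above about 50% at 20 µM in the single-dose screen, limit read from the data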;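 further: 0% = DMSO negative control and 100% = EDTA positive control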
Target sequence (P05186 whole entry, looked up): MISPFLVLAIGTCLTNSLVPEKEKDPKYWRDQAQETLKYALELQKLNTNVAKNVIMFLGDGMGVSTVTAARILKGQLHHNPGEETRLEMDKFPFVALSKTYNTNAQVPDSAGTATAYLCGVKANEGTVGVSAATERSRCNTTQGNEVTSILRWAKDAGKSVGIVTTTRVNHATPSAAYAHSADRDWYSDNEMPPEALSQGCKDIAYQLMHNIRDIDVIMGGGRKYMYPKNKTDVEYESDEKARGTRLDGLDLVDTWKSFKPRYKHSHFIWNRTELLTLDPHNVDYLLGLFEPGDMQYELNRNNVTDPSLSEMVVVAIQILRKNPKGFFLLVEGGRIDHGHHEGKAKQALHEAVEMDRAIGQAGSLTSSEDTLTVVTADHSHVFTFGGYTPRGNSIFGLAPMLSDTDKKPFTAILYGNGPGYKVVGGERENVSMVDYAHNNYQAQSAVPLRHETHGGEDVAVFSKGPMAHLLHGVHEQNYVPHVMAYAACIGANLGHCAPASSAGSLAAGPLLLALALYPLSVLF
TNAP inh hi DEA: human TNAP enzyme inhibitors, primary screen, biochemical, luminescent, high phosphate acceptor level, uHTS; 0.03% of 200,000 active; purified TNAP, CDP-star luminescence, 1 M DEA; inhibition, % at 20 µM; Alkaline phosphatase, tissue-nonspecific isozyme (Homo sapiens), P05186;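 active means over 50% inhibition of tissue-nonspecific alkaline phosphatase at 20 µM in the single-dose screen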;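 further: plate controls were DMSO wells for no effect and EDTA-quenched wells as full inhibition for full effect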
TNAP act hi DEA: TNAP activators at high phosphate acceptor level, primary screen, biochemical, luminescence, uHTS | purified TNAP, CDP-star luminescence, 1 M DEA, 30 min; stronger effect = higher value; 0 = EDTA background, 1 = DMSO-only activity | Alkaline phosphatase, tissue-nonspecific isozyme (Homo sapiens), P05186 | activation factor at 20 µM | 200,000 tested, under 10 active | AID 1136, 2008;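 active means activation factor at least 2 at 20 µM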
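Control set: EDTA negative control, DMSO positive control / Assay system: human TNAP / Quantity: TNAP 1/800 final / Evaluation: TNAP activation factor scaled between EDTA and DMSO control wells / Measured by: luminescent substrate turnover signal / Compound dosing: one dose, 20 µM / Times: 30 min enzyme reaction at room temperature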
PMI act satM6P: human PMI activators, high substrate, primary screen, biochemical, fluorescence intensity, near-saturating mannose 6-phosphate; coupled PMI enzyme assay, resazurin fluorescence, 20 min; stronger effect = higher value; 1 = untreated enzyme, 0 = substrate-free blank; 0.34% of 190,000 active; AID 1216, 2008; activation factor at 20 µM; Mannose-6-phosphate isomerase (Homo sapiens), P34949;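 active means activation factor of 2 or more at 20 µM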
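Test system: human phosphomannose isomerase with PGI, G6PDH, diaphorase coupling enzymes / Doses: 20 µM compound, 1% DMSO / Times: enzyme reaction with compound 20 min at room temperature / Measured by: Diaphorase-driven resazurin-to-resorufin fluorescence, excitation 544, emission 590 nm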
PMI activator: activators of human PMI, primary screen, biochemical, fluorescence intensity, near-Km mannose 6-phosphate; 0.005% of 190,000 active; activation factor at 20 µM; purified human PMI, coupled resazurin fluorescence, 20 min; stronger effect = higher value; 1 = vehicle control, 0 substrate-free wells; AID 1214, 2008; Mannose-6-phosphate isomerase (Homo sapiens), P34949;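 active means activation factor of 2 or more at 20 µM, relative to plate controls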
* = called active by the depositor; · = no result shown.

SMILES	TNAP inh noacc	TNAP inh hi DEA	TNAP act hi DEA	PMI act satM6P	PMI activator
CC(C)Sc1nc2ncnc(N)c2[nH]1	58*	-2	1	1.1	1.1
O=C(O)c1[nH]nc2c1COc1ccccc1-2	91*	0	1	1.1	1
Cc1cc(O)c(/C=N/Nc2cccc(Cl)c2)c(=O)o1	-13	-2	1	2.5*	1.5
CCSc1ccc2cc(OC)ccc2[n+]1CC	5	1	1	1.8	0.8
COc1cc(/C=C/c2sc3ccccc3[n+]2CCCS(=O)(=O)[O-])ccc1O	55*	57*	0.4	0.6	0.9
CC(N1CCOC1=O)S(=O)(=O)c1ccccc1 (centres undefined)	-8	2	1	2*	1.6
CCOc1cc(C(c2c(C)[nH][nH]c2=O)c2c(C)[nH][nH]c2=O)ccc1OCc1ccc([N+](=O)[O-])cc1	-53	13	0.9	0.8	0.8
Cc1[nH]c2ccccc2c1C(=O)CSc1nc2ncc(Cl)cc2[nH]1	58*	1	1	1.3	1.1
CC[n+]1c(/C=C(/C)SC)sc2ccccc21	-17	-4	1	1.4	1.1
Cc1nnc2n(Cc3ccccc3)c(=O)c3c4c(sc3n12)CN(Cc1ccccc1)CC4	-1	-4	1	0.9	0.9
CCc1cccc(C)c1NC(=O)CO/N=C(\N)CC(=O)NC1CCCCC1	-8	-4	1	0.9	0.9
CC1(C)CC(=O)c2c(nn(-c3ccccc3)c2-c2ccncc2)C1	-7	16	0.8	0.9	1
COc1cccc(N=C2CC(C)(C)CC(=O)/C2=C(/O)c2ccccc2)c1	-9	-1	1	1	1
CCCOc1ccc(N2CC(C(=O)NCCc3ccc(OC)c(OC)c3)CC2=O)cc1 (centres undefined)	-9	-8	1.1	1.1	1
COc1cc(/C=N/Nc2cccc(C)c2)cc(Br)c1O	-20	0	1	2.4*	1.7
COc1cc2c(cc1OC)CN(Cc1cc(=O)oc3c(C)c(C)ccc13)CC2	-18	1	1	1.8	1.5
CCCCCCCn1c2c(c(=N)c3ccccc31)CCC2	1	-7	1.1	1	1
Cc1ccc(C(=O)n2nc(-n3cccc3)c3c(C)cc(C)nc32)cc1	58*	0	1	1.1	1.2
N/N=C(/Cc1nc2ccccc2[nH]1)c1ccc([N+](=O)[O-])cc1	-10	-2	1	1	1.1
CCOC(=O)C1C(=O)Nc2nc(C)nn2C1c1ccccc1 (centres undefined)	-2	-2	1	0.8	0.8
O=C(CN1CCCc2ccccc21)NC(=O)NC1CCCCC1	3	-4	1	1	1.1
O=C1CN(c2nc(-c3cccs3)nc3sc4c(c23)CCCC4)CCN1	-9	0	1	2.2*	1.5
O=C1CC(=C2c3ccccc3-c3ccccc32)C(=O)N1CCCCN1CCN(c2ccccc2)CC1	-7	0	1	2.1*	1.5
CC(CCCC(C)(C)O)NC(=O)c1ccc(OC2CCN(C(=O)C3CC3)CC2)cc1 (centres undefined)	-3	-5	1.1	1.1	1
CC1(C)c2ccccc2N2CCC(=O)NC21/C=C/c1ccco1 (centres undefined)	-5	-8	1.1	1	1.1
SMILES	TNAP inh noacc	TNAP inh hi DEA	TNAP act hi DEA	PMI act satM6P	PMI activator
CC1(C)CC(=O)c2c(-c3cccnc3)n[nH]c2C1	72*	-6	1.1	1	1
CC(C)OCCCNC(=O)C1CCN(S(=O)(=O)N2CCCC2)CC1	-9	-2	1	1.1	1.2
CCc1ccc(-c2cn3nc(C)c(C)nc3n2)cc1	-19	-5	1	2.2*	1.8
CCOC(=O)C(=O)NNc1cccc(C)c1C	-4	1	1	2.2*	1.6
Cc1sc(NC(=O)CSc2nnc(-c3ccccc3)o2)c(C#N)c1C	-6	6	0.9	1	1
CSc1nncc(/C(C)=N\Nc2cccc(C)c2)n1	-2	0	1	2.4*	1.5
O=C1CC(Nc2ccccc2)C(=O)N1c1ccc(N2CCOCC2)cc1 (centres undefined)	1	6	0.9	1	1
Cc1cc(C(=O)N/N=C/c2cccnc2)cs1	-4	-5	1.1	1.1	1.1
COc1ccc(-c2[nH]ncc2CN2CCC(C(=O)N3CCOCC3)CC2)c(F)c1	68*	1	1	1	0.9
Cc1ccc(N/N=C/c2ccc(N3CCOCC3)cc2)cc1C	1	2	1	2*	1.2
O=C(CSc1ncnc2sc(-c3ccccc3)cc12)NC1CCS(=O)(=O)C1 (centres undefined)	-4	0	1	0.9	0.9
CCOC(=O)/C(=N\Nc1ccc(Br)cc1)N1CCN(c2ccccc2OC)CC1	-4	-2	1	2.4*	1.8
C=C1c2ccccc2NC(=O)N1c1ccc(OC)cc1	0	-3	1	2.5*	1.7
O=C(N/N=C/c1ccc(O)cc1)c1cc(-c2ccc3c(c2)OCO3)n[nH]1	91*	1	1	0.9	0.9
CCN/N=C(\Cc1nc2ccccc2[nH]1)c1ccccc1	-9	2	1	0.9	1
Cc1ccc(C(=O)OCC(=O)Nc2cccc(S(=O)(=O)NC3=NCCCCC3)c2)c(C)c1	-7	-3	1	1	1
CC1(C)Oc2ccc3ccc(=O)oc3c2C(N2CCCCC2)C1O (centres undefined)	-15	-4	1	2.1*	1.5
Brc1ccc(C2NCCS2)cc1 (centres undefined)	72*	2	1	1.4	1.5
CCOC(=O)C(=NCCCN1CCOCC1)NNc1cccc(C(F)(F)F)c1	-10	2	1	2.1*	1.7
CCSc1oc(-c2cccs2)nc1S(=O)(=O)c1ccccc1	-10	-4	1	2*	1.7
O=C1CC(c2ccc(F)cc2)Sc2ccccc2N1 (centres undefined)	-3	1	1	0.9	0.9
CCCC(=O)n1nc(-c2ccc(Cl)cc2)nc1SC	53*	2	1	1	1
CC1=NN(c2ccc(Cl)cc2)C(=O)C1	-16	-8	1.1	1.1	1.3
CC(C)c1cc(C(=O)N/N=C/c2ccco2)n[nH]1	61*	-2	1	0.9	1
Clc1cccc(/C(Cc2nc3ccccc3[nH]2)=N\Nc2ccccc2)c1	-17	3	1	2.5*	1.7
CN(Cc1ccccc1)C(=S)Nc1ccc2nc3n(c(=O)c2c1)CCCCC3	-10	-2	1	1.1	1.1
Nc1nc(-c2ccc3c(c2)CCC(=O)N3)cs1	2	5	1	0.9	1
O=C1/C(=C/c2ccc(O)cc2)SC(=S)N1Cc1cccnc1	11	63*	0.4	0.9	0.9
